Measurements reported in ChEMBL document CHEMBL4261600 (Eur J Med Chem, 2018).
The source made the active and inactive calls.

Columns and labels:
[1] = Antiproliferative activity against human MEC2 cells after 72 hrs by Celltiter-Glo assay; format: functional; conditions: MEC2, 72 h
Procedure, shortened: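 Cells seeded at 3000/well in 96-well plates, exposed to serially diluted compound for 72 h at 37 °C, 5% CO2. Viability read by CellTiter-Glo luminescence and normalized to DMSO control. GI50 derived from curve fit, mean of three independent measurements. Culture media: DMEM/10% FBS for adherent lines; IMDM for MV4-11 and MEC-1/2; RPMI 1640 for suspension lines and CHL.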

[2] = target: Cyclin-dependent kinase 7 (Homo sapiens) (UniProt P50613); test: Inhibition of CDK7 in human HL60 cells assessed as decrease in RNA polymerase 2 phosphorylation at Ser 5 residues up to 3 uM after 2 hrs by immunoblotting analysis; format: cell-based
[3] = Half life in beagle dog at 10 mg/kg, po by LC-MS/MS analysis; format: ADME, organism-based, Canis lupus familiaris; conditions: in vivo
[4] = Tmax in beagle dog at 2 mg/kg, iv by LC-MS/MS analysis; format: ADME, organism-based, Canis lupus familiaris; conditions: in vivo
[5] = target: Calcium/calmodulin-dependent protein kinase type 1D (Homo sapiens) (UniProt Q8IU85); test: Binding affinity to wild-type human partial length CAMK1D (M1 to K299 residues) expressed in bacterial expression system assessed as remaining unbound target protein level at 1000 nM by Kinomescan method relative to control
Procedure, shortened: (§1)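 Profiled in a KINOMEscan binding panel with the inhibitor at a single concentration of 1 μM. Binding to each kinase was read out as percent of control, relative to a DMSO control. Strong binders were defined as those with a percent control value below 1.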

[6] = target: Calcium/calmodulin-dependent protein kinase type II subunit gamma (Homo sapiens) (UniProt Q13555); test: Binding affinity to wild-type human partial length CAMK2G (R9 to A303 residues) expressed in bacterial expression system assessed as remaining unbound target protein level at 1000 nM by Kinomescan method relative to control
Procedure, shortened: (§2)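 KINOMEscan competition binding profile across a panel of 468 kinases and mutants, with the inhibitor tested at a single concentration of 1 μM. Binding is reported as percent of control, meaning signal relative to a DMSO control.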

[7] = target: Calcium/calmodulin-dependent protein kinase kinase 2 (Homo sapiens) (UniProt Q96RR4); test: Binding affinity to wild-type human partial length CAMKK2 (D65 to V471 residues) expressed in bacterial expression system assessed as remaining unbound target protein level at 1000 nM by Kinomescan method relative to control; procedure, shortened: as §1
[8] = target: Discoidin domain-containing receptor 2 (Homo sapiens) (UniProt Q16832); test: Binding affinity to wild-type human partial length DDR2 (V555 to E855 residues) expressed in mammalian expression system assessed as remaining unbound target protein level at 1000 nM by Kinomescan method relative to control
[9] = target: Ephrin type-A receptor 3 (Homo sapiens) (UniProt P29320); test: Binding affinity to wild-type human partial length EPHA3 (D604 to K889 residues) expressed in bacterial expression system assessed as remaining unbound target protein level at 1000 nM by Kinomescan method relative to control
Procedure, shortened: (§3)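 KINOMEscan binding panel of 468 kinases/mutants. Inhibitor was tested at a single concentration of 1 μM. Binding is reported as percent of control, defined relative to a DMSO control.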

[10] = target: Ephrin type-A receptor 8 (Homo sapiens) (UniProt P29322); test: Binding affinity to wild-type human partial length EPHA8 (Q608 to C920 residues) expressed in bacterial expression system assessed as remaining unbound target protein level at 1000 nM by Kinomescan method relative to control
[11] = target: Receptor tyrosine-protein kinase erbB-3 (Homo sapiens) (UniProt P21860); test: Binding affinity to wild-type human partial length ERBB3 (G684 to A987 residues) expressed in mammalian expression system assessed as remaining unbound target protein level at 1000 nM by Kinomescan method relative to control; procedure, shortened: as §3
[12] = target: LIM domain kinase 1 (Homo sapiens) (UniProt P53667); test: Binding affinity to wild-type human full length LIMK1 (M1 to D647 residues) expressed in bacterial expression system assessed as remaining unbound target protein level at 1000 nM by Kinomescan method relative to control
Procedure, shortened: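 Single-point competition binding screen across a panel of 468 kinases and mutants, with the inhibitor at 1 μM. Binding is read out as percent of a DMSO control, and targets below 1 percent control were classed as strong binders.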

[13] = target: Mitogen-activated protein kinase kinase kinase kinase 3 (Homo sapiens) (UniProt Q8IVH8); test: Binding affinity to wild-type human partial length MAP4K3 (M1 to D301 residues) expressed in bacterial expression system assessed as remaining unbound target protein level at 1000 nM by Kinomescan method relative to control
[14] = target: Dual specificity mitogen-activated protein kinase kinase 3 (Homo sapiens) (UniProt P46734); test: Binding affinity to wild-type human full length MEK3 (M1 to S318 residues) expressed in mammalian expression system assessed as remaining unbound target protein level at 1000 nM by Kinomescan method relative to control; procedure, shortened: as §2
[15] = target: Serine/threonine-protein kinase Nek1 (Homo sapiens) (UniProt Q96PY6); test: Binding affinity to wild-type human partial length NEK1 (M1 to K278 residues) expressed in bacterial expression system assessed as remaining unbound target protein level at 1000 nM by Kinomescan method relative to control
[16] = target: Protein kinase C eta type (Homo sapiens) (UniProt P24723); test: Binding affinity to wild-type human partial length PRKCH (S324 to P683 residues) expressed in bacterial expression system assessed as remaining unbound target protein level at 1000 nM by Kinomescan method relative to control
[17] = test system: Proto-oncogene tyrosine-protein kinase receptor Ret (Homo sapiens), P07949 [V804L]; test: Binding affinity to human partial length RET V804L mutant (E713 to D1014 residues) expressed in bacterial expression system assessed as remaining unbound target protein level at 1000 nM by Kinomescan method relative to control
Procedure, shortened: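 KINOMEscan competition-binding profiling across the panel of 468 kinases and mutants, with inhibitor tested at 1 μM. Binding is expressed as percent of control, with DMSO as the reference control.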

[18] = target: STE20-like serine/threonine-protein kinase (Homo sapiens) (UniProt Q9H2G2); test: Binding affinity to wild-type human partial length SLK (S14 to A307 residues) expressed in bacterial expression system assessed as remaining unbound target protein level at 1000 nM by Kinomescan method relative to control
[19] = target: BDNF/NT-3 growth factors receptor (Homo sapiens) (UniProt Q16620); test: Binding affinity to wild-type human partial length TRKB (Q547 to G838 residues) expressed in mammalian expression system assessed as remaining unbound target protein level at 1000 nM by Kinomescan method relative to control
[20] = target: Serine/threonine-protein kinase ULK3 (Homo sapiens) (UniProt Q6PHR2); test: Binding affinity to wild-type human partial length ULK3 (M1 to Q290 residues) expressed in mammalian expression system assessed as remaining unbound target protein level at 1000 nM by Kinomescan method relative to control
[21] = target: Cyclin-dependent kinase 14/Cyclin-Y (Homo sapiens, UniProt O94921); test: Inhibition of recombinant GST-tagged human full length CDK14/cyclin Y (2 to end residues); format: protein-complex assay

Chain of Cyclin-dependent kinase 7 (Homo sapiens) (P50613 whole entry): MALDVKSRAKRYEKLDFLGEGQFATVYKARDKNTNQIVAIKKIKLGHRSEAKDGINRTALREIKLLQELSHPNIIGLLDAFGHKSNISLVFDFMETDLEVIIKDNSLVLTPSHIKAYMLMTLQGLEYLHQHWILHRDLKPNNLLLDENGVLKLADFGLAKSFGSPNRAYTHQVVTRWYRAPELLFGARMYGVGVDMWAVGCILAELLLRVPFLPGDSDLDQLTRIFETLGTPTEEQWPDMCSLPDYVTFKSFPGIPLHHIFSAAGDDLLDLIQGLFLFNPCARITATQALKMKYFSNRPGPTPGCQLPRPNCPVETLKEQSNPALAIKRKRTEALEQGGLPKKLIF
Chain of Proto-oncogene tyrosine-protein kinase receptor Ret (Homo sapiens), P07949 [V804L] (P07949 whole entry V804L, the tested form may be a part): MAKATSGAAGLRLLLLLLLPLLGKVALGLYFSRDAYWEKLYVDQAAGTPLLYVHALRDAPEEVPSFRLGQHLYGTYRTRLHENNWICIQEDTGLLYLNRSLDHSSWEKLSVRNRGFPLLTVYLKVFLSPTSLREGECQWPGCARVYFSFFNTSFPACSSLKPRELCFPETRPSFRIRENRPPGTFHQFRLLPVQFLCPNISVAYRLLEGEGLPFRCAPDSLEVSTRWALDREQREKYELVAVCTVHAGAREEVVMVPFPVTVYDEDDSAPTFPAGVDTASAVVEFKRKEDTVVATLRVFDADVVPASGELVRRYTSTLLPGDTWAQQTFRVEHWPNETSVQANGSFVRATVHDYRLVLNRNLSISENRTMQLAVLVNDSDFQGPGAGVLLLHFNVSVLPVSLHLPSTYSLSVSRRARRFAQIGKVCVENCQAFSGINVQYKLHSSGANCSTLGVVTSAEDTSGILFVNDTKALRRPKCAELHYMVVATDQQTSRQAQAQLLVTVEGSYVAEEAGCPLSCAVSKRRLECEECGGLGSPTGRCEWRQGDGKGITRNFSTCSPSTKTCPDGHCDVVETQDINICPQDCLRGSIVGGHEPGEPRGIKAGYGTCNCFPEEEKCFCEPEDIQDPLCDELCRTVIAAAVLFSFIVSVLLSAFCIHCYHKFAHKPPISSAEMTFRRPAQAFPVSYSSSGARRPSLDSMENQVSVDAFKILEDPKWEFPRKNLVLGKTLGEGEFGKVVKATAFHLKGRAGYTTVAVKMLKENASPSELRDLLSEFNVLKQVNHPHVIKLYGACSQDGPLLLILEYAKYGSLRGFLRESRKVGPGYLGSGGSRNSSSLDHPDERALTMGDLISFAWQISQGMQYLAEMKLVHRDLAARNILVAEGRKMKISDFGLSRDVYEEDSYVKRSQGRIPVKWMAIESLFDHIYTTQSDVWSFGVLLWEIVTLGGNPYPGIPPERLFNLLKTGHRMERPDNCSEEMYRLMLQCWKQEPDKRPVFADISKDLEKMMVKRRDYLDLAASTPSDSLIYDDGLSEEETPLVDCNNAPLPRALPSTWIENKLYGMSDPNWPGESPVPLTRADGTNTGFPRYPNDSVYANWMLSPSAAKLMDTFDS
Chain of Calcium/calmodulin-dependent protein kinase kinase 2 (Homo sapiens) (Q96RR4 2-588 limits assumed): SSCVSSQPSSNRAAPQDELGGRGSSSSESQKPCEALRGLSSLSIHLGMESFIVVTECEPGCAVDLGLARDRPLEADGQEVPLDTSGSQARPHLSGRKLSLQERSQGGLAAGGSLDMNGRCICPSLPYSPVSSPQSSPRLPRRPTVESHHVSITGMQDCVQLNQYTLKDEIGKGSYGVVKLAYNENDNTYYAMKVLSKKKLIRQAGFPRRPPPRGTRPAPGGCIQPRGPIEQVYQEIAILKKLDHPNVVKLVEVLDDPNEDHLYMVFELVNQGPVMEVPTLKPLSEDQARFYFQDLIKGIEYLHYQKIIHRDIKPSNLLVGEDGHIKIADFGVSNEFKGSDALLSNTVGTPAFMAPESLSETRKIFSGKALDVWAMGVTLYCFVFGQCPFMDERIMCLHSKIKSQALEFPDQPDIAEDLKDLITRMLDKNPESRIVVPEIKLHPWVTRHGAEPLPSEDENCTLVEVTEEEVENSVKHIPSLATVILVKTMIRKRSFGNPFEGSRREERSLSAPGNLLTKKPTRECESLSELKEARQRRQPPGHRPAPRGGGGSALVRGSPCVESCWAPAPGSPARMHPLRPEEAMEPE
Chain of Mitogen-activated protein kinase kinase kinase kinase 3 (Homo sapiens) (Q8IVH8 whole entry, the tested form may be a part): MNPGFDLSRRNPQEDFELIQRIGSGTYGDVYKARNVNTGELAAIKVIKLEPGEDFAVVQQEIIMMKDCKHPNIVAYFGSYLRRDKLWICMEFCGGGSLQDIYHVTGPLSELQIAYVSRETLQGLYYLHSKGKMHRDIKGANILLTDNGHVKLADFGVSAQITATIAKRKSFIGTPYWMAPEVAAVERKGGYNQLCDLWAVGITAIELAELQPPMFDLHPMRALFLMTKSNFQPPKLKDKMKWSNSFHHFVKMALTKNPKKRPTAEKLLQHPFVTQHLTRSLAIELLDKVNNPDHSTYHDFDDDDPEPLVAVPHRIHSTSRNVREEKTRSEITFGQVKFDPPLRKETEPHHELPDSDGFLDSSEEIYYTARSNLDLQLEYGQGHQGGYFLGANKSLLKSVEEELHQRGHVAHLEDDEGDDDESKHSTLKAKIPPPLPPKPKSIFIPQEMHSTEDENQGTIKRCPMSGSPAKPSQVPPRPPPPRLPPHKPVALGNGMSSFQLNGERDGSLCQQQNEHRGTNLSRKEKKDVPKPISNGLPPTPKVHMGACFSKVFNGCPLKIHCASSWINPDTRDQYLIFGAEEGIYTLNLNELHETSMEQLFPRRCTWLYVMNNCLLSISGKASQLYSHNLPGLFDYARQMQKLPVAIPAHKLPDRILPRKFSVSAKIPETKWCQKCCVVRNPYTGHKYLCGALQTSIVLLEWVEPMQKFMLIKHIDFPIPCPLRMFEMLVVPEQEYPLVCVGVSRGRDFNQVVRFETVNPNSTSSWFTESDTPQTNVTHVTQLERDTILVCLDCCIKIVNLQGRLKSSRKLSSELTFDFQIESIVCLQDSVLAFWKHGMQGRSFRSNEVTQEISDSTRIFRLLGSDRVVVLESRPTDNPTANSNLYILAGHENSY
Chain of Serine/threonine-protein kinase ULK3 (Homo sapiens) (Q6PHR2 whole entry, the tested form may be a part): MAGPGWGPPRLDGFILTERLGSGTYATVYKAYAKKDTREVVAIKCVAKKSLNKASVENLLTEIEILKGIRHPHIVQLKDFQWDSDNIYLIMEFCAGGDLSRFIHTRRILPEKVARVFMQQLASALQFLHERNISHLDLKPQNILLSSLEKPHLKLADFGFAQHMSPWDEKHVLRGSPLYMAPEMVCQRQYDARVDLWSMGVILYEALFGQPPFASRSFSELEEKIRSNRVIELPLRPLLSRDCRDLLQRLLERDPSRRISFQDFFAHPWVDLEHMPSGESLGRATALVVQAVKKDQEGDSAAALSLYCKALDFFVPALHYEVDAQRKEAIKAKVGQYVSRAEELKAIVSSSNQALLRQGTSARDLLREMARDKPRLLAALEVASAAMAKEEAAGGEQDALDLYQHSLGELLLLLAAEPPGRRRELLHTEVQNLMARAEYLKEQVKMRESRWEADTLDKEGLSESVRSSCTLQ
Chain of Ephrin type-A receptor 3 (Homo sapiens) (P29320 whole entry, the tested form may be a part): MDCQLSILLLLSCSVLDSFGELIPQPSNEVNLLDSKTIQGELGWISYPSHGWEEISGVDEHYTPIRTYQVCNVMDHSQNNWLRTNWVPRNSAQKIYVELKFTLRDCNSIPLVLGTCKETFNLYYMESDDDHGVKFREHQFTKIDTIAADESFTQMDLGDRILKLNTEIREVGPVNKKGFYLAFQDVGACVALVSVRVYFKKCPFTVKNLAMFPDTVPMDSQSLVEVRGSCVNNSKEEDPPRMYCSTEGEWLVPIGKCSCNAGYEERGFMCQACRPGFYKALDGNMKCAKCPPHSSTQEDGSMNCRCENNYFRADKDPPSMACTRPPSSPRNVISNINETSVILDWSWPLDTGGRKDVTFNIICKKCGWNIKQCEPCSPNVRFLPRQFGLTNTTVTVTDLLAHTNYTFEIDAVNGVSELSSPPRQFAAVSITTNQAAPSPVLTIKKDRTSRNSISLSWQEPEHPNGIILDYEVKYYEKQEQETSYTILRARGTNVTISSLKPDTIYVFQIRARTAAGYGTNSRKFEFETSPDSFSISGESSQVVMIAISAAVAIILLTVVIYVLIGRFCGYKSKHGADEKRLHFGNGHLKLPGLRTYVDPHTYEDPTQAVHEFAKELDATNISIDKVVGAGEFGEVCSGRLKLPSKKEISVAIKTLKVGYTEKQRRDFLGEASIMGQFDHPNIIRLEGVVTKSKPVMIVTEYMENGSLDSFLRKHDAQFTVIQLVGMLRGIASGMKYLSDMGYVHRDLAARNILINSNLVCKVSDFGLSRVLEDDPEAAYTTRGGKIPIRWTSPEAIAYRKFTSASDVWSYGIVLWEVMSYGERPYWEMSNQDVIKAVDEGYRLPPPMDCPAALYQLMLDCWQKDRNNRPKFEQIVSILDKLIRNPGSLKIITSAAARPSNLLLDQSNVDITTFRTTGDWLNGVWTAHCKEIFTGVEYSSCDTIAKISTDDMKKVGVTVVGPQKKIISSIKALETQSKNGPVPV
Chain of Calcium/calmodulin-dependent protein kinase type 1D (Homo sapiens) (Q8IU85 whole entry, looked up, the tested form may be a part): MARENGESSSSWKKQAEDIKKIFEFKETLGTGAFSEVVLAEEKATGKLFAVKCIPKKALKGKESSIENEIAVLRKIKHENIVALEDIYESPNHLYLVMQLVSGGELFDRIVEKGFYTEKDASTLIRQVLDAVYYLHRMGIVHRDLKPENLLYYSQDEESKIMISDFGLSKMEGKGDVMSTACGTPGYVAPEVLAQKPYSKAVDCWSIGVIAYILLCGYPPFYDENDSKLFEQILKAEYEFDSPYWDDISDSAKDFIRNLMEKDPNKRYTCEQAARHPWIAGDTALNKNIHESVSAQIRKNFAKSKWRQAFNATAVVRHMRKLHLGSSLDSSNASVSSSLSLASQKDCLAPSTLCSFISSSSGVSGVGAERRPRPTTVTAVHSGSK

## COCCN[C@H]1CC[C@H](Nc2cc(-c3csc(NCC4(C#N)CCOCC4)n3)c(Cl)cn2)CC1
[1]
  GI50: 37 nM
[2]
  inhibition: inactive
[3]
  half-life: 20.4 h
[4]
  Tmax: 1.2 min
[5]
  Activity: 100%
[6]
  Activity: 99%
[7]
  Activity: 100%
[8]
  Activity: 97%
[9]
  Activity: 94%
[10]
  Activity: 92%
[11]
  Activity: 93%
[12]
  Activity: 90%
[13]
  Activity: 100%
[14]
  Activity: 86%
[15]
  Activity: 85%
[16]
  Activity: 98%
[17]
  Activity: 92%
[18]
  Activity: 81%
[19]
  Activity: 79%
[20]
  Activity: 100%
[21]
  IC50: 1680 nM
